Data from ChEMBL document CHEMBL2057135, “Synthesis, antitubercular and antimicrobial evaluation of 3-(4-chlorophenyl)-4-substituted pyrazole derivatives” (2012).
Values after ≈ are worked out from the molar mass of the structure shown.

How the values were obtained:
Type in all cases: functional
Aspergillus flavus = assay: Antifungal activity against Aspergillus flavus KCCM 11899 after 2 days; conditions: KCCM 11899, 48 h
Staphylococcus aureus = assay: Antibacterial activity against Staphylococcus aureus ATCC 29213
Escherichia coli = assay: Antibacterial activity against Escherichia coli ATCC 25922
[1] = tested on: Mycobacterium tuberculosis; assay: Antitubercular activity against Mycobacterium tuberculosis H37Rv ATCC 27294 after 7 days by BACTEC method; conditions: H37Rv ATCC 27294, 168 h
Procedure, shortened: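 Screened in vitro against M. tuberculosis H37Rv in a modified BACTEC 460 radiometric system. Test compound stocks were made at 1 mg/ml in DMSO and filter-sterilised through 0.22 µm PTFE filters. MIC was read, with rifampin as the reference agent.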

Pichia kudriavzevii = assay: Antifungal activity against Candida krusei KCCM 11655 after 1 day; conditions: KCCM 11655, 24 h
Aspergillus niger = assay: Antifungal activity against Aspergillus niger KCTC 1231 after 2 days; conditions: KCTC 1231, 48 h
Cryptococcus neoformans = assay: Antifungal activity against Cryptococcus neoformans KCCM 50564 after 1 day; conditions: KCCM 50564, 24 h

| SMILES | MIC (Aspergillus flavus) [µg/mL] | MIC (Staphylococcus aureus) [µg/mL] | MIC (Escherichia coli) [µg/mL] | MIC [1] [µg/mL] | MIC (Pichia kudriavzevii) [µg/mL] | MIC (Aspergillus niger) [µg/mL] | MIC (Cryptococcus neoformans) [µg/mL] |
| --- | --- | --- | --- | --- | --- | --- | --- |
| COc1cc(C2SCC(=O)N2NC(=O)c2cc(-c3ccc(Cl)cc3)n[nH]2)ccc1O (racemic) | 12.5 (≈ 28.1 µM) | 0.15 (≈ 0.337 µM) | 0.05 (≈ 0.112 µM) | 0.65 (≈ 1.46 µM) | 12.5 (≈ 28.1 µM) | 1.6 (≈ 3.6 µM) | 1.6 (≈ 3.6 µM) |
| O=C(NN1C(=O)[C@H](Cl)[C@H]1c1ccccc1O)c1cc(-c2ccc(Cl)cc2)n[nH]1 (racemic) | 12.5 (≈ 30 µM) | 0.125 (≈ 0.3 µM) | 0.019 (≈ 0.0455 µM) | 0.35 (≈ 0.839 µM) | 6.3 (≈ 15.1 µM) | 12.5 (≈ 30 µM) | 1.6 (≈ 3.83 µM) |
| O=C(NN1C(=O)CSC1c1ccccc1O)c1cc(-c2ccc(Cl)cc2)n[nH]1 (racemic) | 12.5 (≈ 30.1 µM) | 0.06 (≈ 0.145 µM) | 0.028 (≈ 0.0675 µM) | 0.5 (≈ 1.21 µM) | 12.5 (≈ 30.1 µM) | 6.3 (≈ 15.2 µM) | 6.3 (≈ 15.2 µM) |
| O=C(NN1C(=O)[C@H](Cl)[C@H]1c1ccc(O)cc1)c1cc(-c2ccc(Cl)cc2)n[nH]1 (racemic) | 12.5 (≈ 30 µM) | 0.04 (≈ 0.0959 µM) | 0.01 (≈ 0.024 µM) | 0.6 (≈ 1.44 µM) | 25 (≈ 59.9 µM) | 1.6 (≈ 3.83 µM) | 3.2 (≈ 7.67 µM) |
| O=C(NN1C(=O)[C@H](Cl)[C@H]1c1ccccc1[N+](=O)[O-])c1cc(-c2ccc(Cl)cc2)n[nH]1 (racemic) | 50 (≈ 112 µM) | 6 (≈ 13.4 µM) | 0.5 (≈ 1.12 µM) | 1.9 (≈ 4.26 µM) | 12.5 (≈ 28 µM) | 100 (≈ 224 µM) | 50 (≈ 112 µM) |
| O=C(NN1C(=O)CSC1c1ccccc1[N+](=O)[O-])c1cc(-c2ccc(Cl)cc2)n[nH]1 (racemic) | 50 (≈ 113 µM) | 2 (≈ 4.51 µM) | 0.1 (≈ 0.225 µM) | 4 (≈ 9.01 µM) | 25 (≈ 56.3 µM) | 50 (≈ 113 µM) | 3.2 (≈ 7.21 µM) |
| O=C(NN1C(=O)[C@H](Cl)[C@H]1c1cccc([N+](=O)[O-])c1)c1cc(-c2ccc(Cl)cc2)n[nH]1 (racemic) | 50 (≈ 112 µM) | 1.2 (≈ 2.69 µM) | 0.33 (≈ 0.739 µM) | 1.99 (≈ 4.46 µM) | 100 (≈ 224 µM) | 12.5 (≈ 28 µM) | 50 (≈ 112 µM) |
| O=C(NN1C(=O)CSC1c1cccc([N+](=O)[O-])c1)c1cc(-c2ccc(Cl)cc2)n[nH]1 (racemic) | 100 (≈ 225 µM) | 8 (≈ 18 µM) | 0.6 (≈ 1.35 µM) | 2 (≈ 4.51 µM) | 50 (≈ 113 µM) | 25 (≈ 56.3 µM) | 100 (≈ 225 µM) |
| O=C(NN1C(=O)[C@H](Cl)[C@H]1c1ccccc1Cl)c1cc(-c2ccc(Cl)cc2)n[nH]1 (racemic) | 12.5 (≈ 28.7 µM) | 0.034 (≈ 0.078 µM) | 0.031 (≈ 0.0712 µM) | 0.55 (≈ 1.26 µM) | 1.6 (≈ 3.67 µM) | 12.5 (≈ 28.7 µM) | 6.3 (≈ 14.5 µM) |
| O=C(NN1C(=O)CSC1c1ccccc1Cl)c1cc(-c2ccc(Cl)cc2)n[nH]1 (racemic) | 50 (≈ 115 µM) | 0.02 (≈ 0.0462 µM) | 0.048 (≈ 0.111 µM) | 0.5 (≈ 1.15 µM) | 12.5 (≈ 28.8 µM) | 25 (≈ 57.7 µM) | 1.6 (≈ 3.69 µM) |
| O=C(NN1C(=O)[C@H](Cl)[C@H]1c1ccc(Cl)cc1)c1cc(-c2ccc(Cl)cc2)n[nH]1 (racemic) | 12.5 (≈ 28.7 µM) | 0.28 (≈ 0.643 µM) | 0.01 (≈ 0.023 µM) | 1 (≈ 2.3 µM) | 6.3 (≈ 14.5 µM) | 6.3 (≈ 14.5 µM) | 1.6 (≈ 3.67 µM) |
| O=C(NN1C(=O)CSC1c1ccc(Cl)cc1)c1cc(-c2ccc(Cl)cc2)n[nH]1 (racemic) | 6.3 (≈ 14.5 µM) | 0.048 (≈ 0.111 µM) | 0.022 (≈ 0.0508 µM) | 1.15 (≈ 2.65 µM) | 25 (≈ 57.7 µM) | 12.5 (≈ 28.8 µM) | 12.5 (≈ 28.8 µM) |
| O=C(NN1C(=O)CSC1c1ccc(O)cc1)c1cc(-c2ccc(Cl)cc2)n[nH]1 (single isomer, unassigned; (+)) | 12.5 (≈ 30.1 µM) | 0.125 (≈ 0.301 µM) | 0.017 (≈ 0.041 µM) | 0.39 (≈ 0.94 µM) | 50 (≈ 121 µM) | 1.6 (≈ 3.86 µM) | 1.6 (≈ 3.86 µM) |
| O=C(O)c1cn(C2CC2)c2cc(N3CCNCC3)c(F)cc2c1=O [CIPROFLOXACIN] |  | 0.25 (≈ 0.754 µM) |  |  |  |  |  |
| OC(Cn1cncn1)(Cn1cncn1)c1ccc(F)cc1F [FLUCONAZOLE] | 25 (≈ 81.6 µM) |  |  |  | 25 (≈ 81.6 µM) | 6.3 (≈ 20.6 µM) | 6.3 (≈ 20.6 µM) |
| Nc1nc(=O)[nH]cc1F [FLUCYTOSINE] | 25 (≈ 194 µM) |  |  |  | 6.3 (≈ 48.8 µM) | 6.3 (≈ 48.8 µM) | 6.3 (≈ 48.8 µM) |
| COc1c(N2C[C@@H]3CCCN[C@@H]3C2)c(F)cc2c(=O)c(C(=O)O)cn(C3CC3)c12 [MOXIFLOXACIN] |  | 0.06 (≈ 0.149 µM) | 0.015 (≈ 0.0374 µM) |  |  |  |  |
| CO[C@H]1/C=C/O[C@@]2(C)Oc3c(C)c(O)c4c(O)c(c(/C=N/N5CCN(C)CC5)c(O)c4c3C2=O)NC(=O)/C(C)=C\C=C\[C@H](C)[C@H](O)[C@@H](C)[C@@H](O)[C@@H](C)[C@H](OC(C)=O)[C@@H]1C [RIFAMPIN] |  |  |  | 0.125 (≈ 0.152 µM) |  |  |  |
